Measured values reported in ChEMBL document CHEMBL3272068, “Synthesis and biological activities of some N4-substituted 4-aminopyrazolo(3,4-d)pyrimidines” (J Med Chem, 1976).

Tests used:
[1] = Antiproliferative activity against human Nc37 cells assessed as cell viability at 0.1 mM after 72 hrs by trypan blue dye based hemocytometer analysis relative to control; parameters: species or system NC-37; conditions: read-out: Activity
How it was run: (§1)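 Nc 37 (normal donor buffy coat), RPMI 6410 (myeloblastic leukemia) and murine L1210 cells. Compound dissolved in Me2SO, held at 37° overnight for sterilization, diluted in RPMI 1640 + 10% fetal calf serum to final 10⁻⁴ M with 0.5% Me2SO. Unagitated tubes seeded at 2–5 × 10⁵ cells/ml from log-phase stocks. Trypan blue (0.05%) hemocytometer counts every 24 h. Viable density versus control at 72 h banded into rating categories.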

L1210 = assay: Antiproliferative activity against mouse L1210 cells assessed as cell viability at 0.1 mM after 72 hrs by trypan blue dye based hemocytometer analysis relative to control; format: functional; conditions: L1210, 72 h, read-out: Activity; how it was run: as §1
[2] = Antiproliferative activity against human RPMI6410 cells assessed as cell viability at 0.1 mM after 72 hrs by trypan blue dye based hemocytometer analysis relative to control; format: functional; conditions: RPMI 6410, 72 h, read-out: Activity; how it was run: as §1
[3] = Antiproliferative activity against human RPMI6410 cells assessed as growth inhibition at 0.1 mM; format: functional; conditions: RPMI 6410; how it was run: as §1

| Compound | viability at 72 h, 100 µM [1] [%] | viability at 100 µM (L1210) [%] | viability at 100 µM [2] [%] | inhibition at 100 µM [3] [%] |
| --- | --- | --- | --- | --- |
| c1ccc(CNc2ncnc3[nH]ncc23)cc1 | 30 | 0 | 30 | – |
| CCNc1ncnc2[nH]ncc12 | 90 | 60 | 90 | – |
| CC(C)Nc1ncnc2[nH]ncc12 | 30 | 90 | 60 | – |
| CCCCNC(=O)Nc1ncnc2[nH]cnc12 | – | – | – | 70 |
| C=CCNc1ncnc2[nH]ncc12 | 60 | 60 | 30 | – |
| O=C(O)CNC(=O)Nc1ncnc2[nH]ncc12 | 90 | 80 | 60 | – |
| CC(C)NC(=O)Nc1ncnc2[nH]ncc12 | 30 | 80 | 80 | – |
| C=CCNC(=O)Nc1ncnc2[nH]ncc12 | 30 | 0 | 90 | – |
| C#CCNC(=O)Nc1ncnc2[nH]ncc12 | 90 | 60 | 30 | – |
| CCCCNC(=O)Nc1ncnc2[nH]ncc12 | 80 | 60 | 80 | – |
| CC(C)CNC(=O)Nc1ncnc2[nH]ncc12 | 60 | 60 | 60 | – |
| CC(C)(C)NC(=O)Nc1ncnc2[nH]ncc12 | 60 | 30 | 60 | – |
| CCCCCNC(=O)Nc1ncnc2[nH]ncc12 | 0 | 30 | 30 | – |
| CC(C)CCNC(=O)Nc1ncnc2[nH]ncc12 | 60 | 60 | 60 | – |
| CC(C)(C)CNC(=O)Nc1ncnc2[nH]ncc12 | 60 | 30 | 60 | – |
| C[C@@H](O)[C@H](NC(=O)Nc1ncnc2[nH]ncc12)C(=O)O | 30 | 30 | 30 | – |
| CCCCCCCCNC(=O)Nc1ncnc2[nH]ncc12 | 0 | 0 | 0 | – |
| CCOCCNC(=O)Nc1ncnc2[nH]ncc12 | 80 | 80 | 30 | – |
| O=C(Nc1ncnc2[nH]ncc12)NC12CC3CC(CC(C3)C1)C2 | 30 | 0 | 30 | – |
| O=C(NCCCc1ccccc1)Nc1ncnc2[nH]ncc12 | 30 | 60 | 60 | – |
| O=C(NCCCCc1ccccc1)Nc1ncnc2[nH]ncc12 | 60 | 30 | 80 | – |
| O=C(Nc1ccccc1)Nc1ncnc2[nH]ncc12 | 90 | 60 | 30 | – |
| O=C(Nc1ccccc1F)Nc1ncnc2[nH]ncc12 | 90 | 60 | 60 | – |
| O=C(Nc1ccccc1Cl)Nc1ncnc2[nH]ncc12 | 90 | 60 | 80 | – |
| O=C(Nc1cccc(Cl)c1)Nc1ncnc2[nH]ncc12 | 0 | 0 | 0 | – |
| O=C(Nc1ccc(Cl)cc1)Nc1ncnc2[nH]ncc12 | 30 | 30 | 30 | – |
| CCCCCNC(=O)Nc1ncnc2[nH]cnc12 | – | – | – | 70 |
| CC(C)CCNC(=O)Nc1ncnc2[nH]cnc12 | – | – | – | 70 |
| CC(C)CCNc1ncnc2[nH]ncc12 | 0 | 0 | 30 | – |
